Reference: ChEMBL document CHEMBL3243935, “Analgesic and tranquilizing activity of 5,8-disubstituted 2-aminomethyl-3,4-dihydronaphthalenes” (J Med Chem, 1978)
The source made the active and inactive calls.

Columns and labels:
[1] = system: Mus musculus; assay: Analgesic activity in Swiss CD mouse at 100 mg/kg, ip bid for 4 days measured after naloxone challenge on day 4 by hot-plate method relative to control; format: functional, organism-based; parameters: dose 100 mg/kg
[2] = system: Mus musculus; assay: Analgesic activity in Swiss CD mouse assessed as elevation of response latency at 100 mg/kg, ip measured 2 hrs post treatment by tail flick method relative to control; format: functional; settings: route intraperitoneal
Outline: (§1)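 Male mice, about 20 g, dosed ip in saline (solution or suspension). High-intensity heat was focused on the tail, and latency to a sudden tail flick was timed, with a 10-s cutoff. Tests ran at 0.5 and 2 h post-dose, with at least ten mice per dose. Percent control = mean latency ÷ mean control latency × 100; 200% was the lower bound of activity.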

[3] = system: Canis familiaris; assay: Analgesic activity in po dosed dog assessed as increase in response threshold by radiant heat method; format: functional; settings: Canis lupus familiaris
Outline: (§2)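 Male mongrel dogs, 9-12 kg. The response threshold was the reflex fasciculation of the back muscles under radiant heat. Testing was at 0.5 and 2 h post-dose, with the end point expressed as percent of control latency.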

[4] = system: Rattus norvegicus; assay: Neuroleptic activity in ip dosed Sprague-Dawley CD rat assessed as reversal of amphetamine-induced stereotypy compound administered 1hr prior challenge; format: functional
Outline: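 Rats dosed ip, then given amphetamine sulfate 5 mg/kg 1 h later. The ED50 is the dose that reverses the amphetamine-induced stereotypy.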

[5] = system: Mus musculus; assay: Analgesic activity in Swiss CD mouse at 100 mg/kg, ip measured 2 hrs post treatment by hot-plate method relative to control; format: functional; settings: route intraperitoneal
Outline: (§3)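 Male mice, about 20 g, dosed ip in saline. Each mouse was dropped into a glass cylinder on an aluminium plate held at 57 °C. Latency to the first flick of a hind foot was timed at 0.5 and 2 h post-dose, with a 10-s cutoff. At least ten mice per dose. Percent control = mean latency ÷ mean control latency × 100; 200% was the lower bound of activity.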

[6] = system: Mus musculus; assay: Analgesic activity in Swiss CD mouse at 100 mg/kg, ip bid for 4 days measured after 4 days by hot-plate method relative to control; format: functional, organism-based; parameters: dose 100 mg/kg
Outline: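 Tolerance test in male mice: 100 mg/kg ip bid for 4 days, with hot-plate latency measured against control. A parallel group received morphine sulfate 10 mg/kg ip bid.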

[7] = system: Canis familiaris; assay: Analgesic activity in dog assessed as increase in response threshold at 3.2 mg/kg, sc measured 0.5 to 2 hrs post treatment by radiant heat method relative to control; format: functional, Canis lupus familiaris; settings: route subcutaneous
Outline: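 Male mongrel dogs (9-12 kg) received the agent sc in saline solution or suspension. The radiant heat stimulus end point was reflex fasciculation of the back muscles. Each animal was tested 0.5 and 2 h after dosing, and the end point was expressed as percent of control latency.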

[8] = system: Rattus norvegicus; assay: Analgesic activity in Sprague-Dawley CD rat at 32 mg/kg, ip measured 0.5 to 2 hrs post treatment by flinch-jump method relative to control; format: functional, organism-based; parameters: dose 32 mg/kg
Outline: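 Male rats, 200-300 g, dosed ip (saline solution or suspension). A single rising series of 1-s foot shocks was given just before and at 0.5 and 2 h after dosing. The minimum shock intensity (mA) evoking each behaviour was recorded. No response at the 2.2-mA level counted as activity. At least five rats per dose.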

[9] = system: Mus musculus; assay: Analgesic activity in Swiss CD mouse assessed as elevation of response latency at 100 mg/kg, ip measured 0.5 hr post treatment by tail flick method relative to control; format: functional; settings: route intraperitoneal; outline: as §1
[10] = system: Mus musculus; assay: Analgesic activity in Swiss CD mouse at 100 mg/kg, ip measured 0.5 hr post treatment by hot-plate method relative to control; format: functional; settings: route intraperitoneal; outline: as §3
[11] = system: Mus musculus; assay: Analgesic activity in Swiss CD mouse at 100 mg/kg, ip bid for 4 days by tail flick method relative to control in presence of naloxone; format: functional, organism-based; parameters: dose 100 mg/kg
[12] = system: Rattus norvegicus; assay: Neuroleptic activity in decarboxylase-inhibited Sprague-Dawley CD rat brain assessed as increase in DOPA accumulation at 0.1 mmol/kg relative to control; format: functional; parameters: scale not given: the % may be the effect or the level left
[13] = system: Mus musculus; assay: Analgesic activity in Swiss CD mouse at 100 mg/kg, ip bid for 4 days by hot-plate method relative to control in presence of naloxone; format: functional, organism-based; parameters: dose 100 mg/kg
[14] = system: Mus musculus; assay: Toxicity in Swiss CD mouse assessed as loss of righting reflex at 100 mg/kg, ip measured 0.5 hr post treatment; format: organism-based; parameters: dose 100 mg/kg, route intraperitoneal; settings: in vivo
Outline: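 Male Swiss CD mice (about 20 g) given compound ip in saline solution or suspension, usually 5 mL/kg, during hot-plate/tail-flick screening. At least ten mice per dose. Loss of righting reflex noted at 0.5 h after dosing.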

[15] = system: Rattus norvegicus; assay: Neuroleptic activity in decarboxylase-inhibited Sprague-Dawley CD rat brain assessed as increase in DOPA accumulation at 0.056 mmol/kg relative to control; format: functional; parameters: scale not given: the % may be the effect or the level left
[16] = system: Mus musculus; assay: Analgesic activity in Swiss CD mouse assessed as elevation of response latency at 56 mg/kg, ip measured 2 hrs post treatment by tail flick method relative to control; format: functional; settings: route intraperitoneal; outline: as §1
[17] = system: Mus musculus; assay: Analgesic activity in Swiss CD mouse at 56 mg/kg, ip measured 0.5 hr post treatment by hot-plate method relative to control; format: functional; settings: route intraperitoneal; outline: as §3
[18] = system: Mus musculus; assay: Analgesic activity in Swiss CD mouse at 56 mg/kg, ip measured 2 hrs post treatment by hot-plate method relative to control; format: functional; settings: route intraperitoneal; outline: as §3
[19] = system: Canis familiaris; assay: Analgesic activity in dog assessed as increase in response threshold at 16 mg/kg, sc measured 0.5 to 2 hrs post treatment by radiant heat method relative to control; format: functional, organism-based; parameters: dose 16 mg/kg; settings: Canis lupus familiaris; outline: as §2
[20] = system: Mus musculus; assay: Analgesic activity in Swiss CD mouse assessed as elevation of response latency at 56 mg/kg, ip measured 0.5 hr post treatment by tail flick method relative to control; format: functional; settings: route intraperitoneal; outline: as §1
[21] = system: Rattus norvegicus; assay: Neuroleptic activity in decarboxylase-inhibited Sprague-Dawley CD rat brain assessed as increase in DOPA accumulation at 0.001 mmol/kg relative to control; format: functional; parameters: scale not given: the % may be the effect or the level left

SMILES	Activity [2] [%]	ED50 [4] [mg/kg]	Activity [5] [%]	Activity [9] [%]	Activity [10] [%]	further results
Br.COc1ccc(Cl)c2c1CCC(CN1CCCC1)=C2	135	32	117	238	282	Activity [1]: Active; ED50 [3]: 16.2 mg/kg; Activity [6]: Active; Activity [7]: 50%; Activity [8]: Active; Activity [11]: Active; Activity [12]: 288%; Activity [13]: Active
CCc1ccc2c(c1)C=C(CN1CCCC1)CC2.Cl	198	–	130	–	–	Activity [14]: Toxic
Br.COc1ccc(Cl)c2c1CCC(CN1CCOCC1)=C2	125	> 32	90	136	95	Activity [15]: 243%
CCOC(=O)C1(c2ccccc2)CCN(C)CC1 [MEPERIDINE]	–	–	–	–	–	Activity [16]: 160%; Activity [17]: 296%; Activity [18]: 231%; Activity [19]: Active; Activity [20]: 194%
CCOC1(c2ccccc2)CCN(CC2=Cc3c(Cl)ccc(OC)c3CC2)CC1	157	–	156	196	262	Activity [21]: 491%
